In ChEMBL document CHEMBL4145609, “Cytotoxic Drimane Sesquiterpenoids Isolated from Perenniporia maackiae” (2018):
Where a name gives a salt, the structure may show the parent alone. Active and inactive are the calls of the source. The rule behind the calls is not given here.

What was measured:
Assay type in all cases: functional
HCT-15 = assay: Cytotoxicity against human HCT15 cells assessed as inhibition of cell proliferation measured after 72 hrs by sulforhodamine B assay; settings: for GI50: HCT-15, 72 h
How it was run: (§1)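 Cells seeded at 2 × 10^3 cells/well and exposed to a range of concentrations for 72 h, with adriamycin as reference. Fixed in 10% trichloroacetic acid overnight at 4 °C, stained with 0.4% SRB for 1 h, washed with 1% acetic acid, dye solubilized in 10 mM Tris, absorbance read at 690 nm. GI50 taken from dose–response curves corrected for starting cell count; mean of triplicates.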

MDA-MB-231 = assay: Cytotoxicity against human MDA-MB-231 cells assessed as inhibition of cell proliferation measured after 72 hrs by sulforhodamine B assay; settings: for GI50: MDA-MB-231, 72 h; how it was run: as §1
PC-3 = assay: Cytotoxicity against human PC3 cells assessed as inhibition of cell proliferation measured after 72 hrs by sulforhodamine B assay; settings: for GI50: PC-3, 72 h; how it was run: as §1
ACHN = assay: Cytotoxicity against human ACHN cells assessed as inhibition of cell proliferation measured after 72 hrs by sulforhodamine B assay; how it was run: as §1
NUGC-3 = assay: Cytotoxicity against human NUGC3 cells assessed as inhibition of cell proliferation measured after 72 hrs by sulforhodamine B assay; settings: for GI50: NUGC-3, 72 h; how it was run: as §1
NCI-H23 = assay: Cytotoxicity against human NCI-H23 cells assessed as inhibition of cell proliferation measured after 72 hrs by sulforhodamine B assay; settings: for GI50: NCI-H23, 72 h; how it was run: as §1

Compound	Activity (HCT-15)	Activity (MDA-MB-231)	Activity (PC-3)	Activity (ACHN)	Activity (NUGC-3)	Activity (NCI-H23)	GI50 (HCT-15)	GI50 (MDA-MB-231)	GI50 (PC-3)	GI50 (ACHN)	GI50 (NUGC-3)	GI50 (NCI-H23)
C[C@]1(CO)CCC[C@@]2(C)[C@H]1[C@H](O)C=C1CO[C@@H](O)[C@@]12O	inactive	inactive	inactive	inactive	inactive	inactive						
CC1(C)CCC[C@@]2(C)[C@H]1[C@@H](O)C=C1CO[C@@H](O)[C@@]12O							1800 nM	2300 nM	6000 nM	2000 nM	2400 nM	2100 nM
CO[C@H]1C=C2CO[C@@H](O)[C@]2(O)[C@@]2(C)CCCC(C)(C)[C@H]12							1600 nM	1500 nM	2000 nM	1200 nM	1900 nM	1400 nM
CC(=O)O[C@@H]1C=C2CO[C@@H](O)[C@]2(O)[C@@]2(C)CC[C@H](O)C(C)(C)[C@H]12	inactive	inactive	inactive	inactive	inactive	inactive						
COc1cccc2c1C(=O)c1c(O)c3c(c(O)c1C2=O)C[C@@](O)(C(=O)CO)C[C@@H]3O[C@H]1C[C@H](N)[C@H](O)[C@H](C)O1 [DOXORUBICIN HYDROCHLORIDE]							50 nM	70 nM	90 nM	70 nM	70 nM	80 nM
CC1(C)CCC[C@@]2(C)[C@H]1C(=O)C=C1CO[C@@H](O)[C@@]12O							5400 nM	4000 nM	4600 nM	3600 nM	2300 nM	4300 nM
CO[C@@H]1C=C2CO[C@@H](O)[C@]2(O)[C@@]2(C)CCCC(C)(C)[C@H]12	inactive	inactive	inactive	inactive	inactive	inactive						
